In ChEMBL document CHEMBL1629653, “CMY-31 and CMY-36 cephalosporinases encoded by ColE1-like plasmids” (Antimicrob Agents Chemother, 2009):

B1: Efflux transporter (Salmonella newport), Q3S5C3 (protein)
chain: MSWIVLLIAGLLEVVWAIGLKYTHGFTRLTPSIITIAAMIVSIAMLSWAMRTLPVGTAYAVWTGIGAVGAAITGILLLGESASPARLLSLGLIVAGIIGLKLSTH
B2: Class C beta-lactamase CMY-36 (Klebsiella pneumoniae), Q48435 (protein)
chain: MMKKSLCCALLLTASFSTFAAAKTEQQIADIVNRTITPLMQEQAIPGMAVAVIYQGKPYYFTWGKADIANNHPVTQQTLFELGSVSKTFNGVLGGDCIARGEIKLSDPVTKYWPELTGKQWQGIRLLHLATYTAGGLPLQIPDDVRDKAALLHFYQNWQPQWTPGAKRLYANSSIGLFGALAVKPSGMSYEEAMTRRVLQPLKLAHTWITVPENEQKDYAWGYREGKPVHVSPGQLDAEAYGVKSSVIDMARWVQANMDASHVQEKTLQQGIALAQSRYWRIGDMYQGLGWEMLNWPLKADSIINGSDSKVALAALPAVEVNPPAPAVKASWVHKTGSTGGFGSYVAFVPEKNLGIVMLANKSYPNPVRVEAAWRILEKLQ

What was measured:
[1] = substrate: O=C(Cc1cccs1)N[C@@H]1C(=O)N2C(C(=O)[O-])=C(C[n+]3ccccc3)CS[C@H]12; settings: Salmonella enterica subsp. enterica serovar Newport; AM17274
[2] = substrate: O=C(Cc1cccs1)N[C@@H]1C(=O)N2C(C(=O)O)=C(/C=C/c3ccc([N+](=O)[O-])cc3[N+](=O)[O-])CS[C@H]12; settings: Salmonella enterica subsp. enterica serovar Newport; AM17274
[3] = substrate: CC1(C)S[C@@H]2[C@H](NC(=O)Cc3ccccc3)C(=O)N2[C@H]1C(=O)O; settings: Salmonella enterica subsp. enterica serovar Newport; AM17274
[4] = substrate: O=C(Cc1cccs1)N[C@@H]1C(=O)N2C(C(=O)[O-])=C(C[n+]3ccccc3)CS[C@H]12; settings: Salmonella enterica subsp. enterica serovar Newport; AM17274; remark: listed apart in the source
[5] = substrate: CO/N=C(\C(=O)N[C@@H]1C(=O)N2C(C(=O)O)=C(COC(C)=O)CS[C@H]12)c1csc(N)n1; settings: Salmonella enterica subsp. enterica serovar Newport; AM17274
[6] = substrate: O=C(Cc1cccs1)N[C@@H]1C(=O)N2C(C(=O)O)=C(/C=C/c3ccc([N+](=O)[O-])cc3[N+](=O)[O-])CS[C@H]12; settings: Salmonella enterica subsp. enterica serovar Newport; AM17274; remark: listed apart in the source
[7] = substrate: CC1(C)S[C@@H]2[C@H](NC(=O)Cc3ccccc3)C(=O)N2[C@H]1C(=O)O; settings: Salmonella enterica subsp. enterica serovar Newport; AM17274; remark: listed apart in the source
[8] = substrate: O=C(Cc1cccs1)N[C@@H]1C(=O)N2C(C(=O)[O-])=C(C[n+]3ccccc3)CS[C@H]12; assay: (§1) Activity of Klebsiella pneumoniae HP205 cephalosporinase CMY-36 by spectrophotometry
How it was run: (§2)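 CMY β-lactamases purified from sonicated, ultracentrifuge-clarified extracts of E. coli DH5α clones (pB-cmy36, pB-cmy2) by Q- then S-Sepharose ion exchange (>90% pure by SDS-PAGE); steady-state hydrolysis kinetics measured spectrophotometrically, CMY-2 run in parallel.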

[9] = substrate: CO/N=C(\C(=O)N[C@@H]1C(=O)N2C(C(=O)O)=C(COC(C)=O)CS[C@H]12)c1csc(N)n1; assay: as §1
How it was run: as §2

[10] = substrate: O=C(Cc1cccs1)N[C@@H]1C(=O)N2C(C(=O)O)=C(/C=C/c3ccc([N+](=O)[O-])cc3[N+](=O)[O-])CS[C@H]12; assay: as §1
How it was run: as §2

[11] = substrate: CC1(C)S[C@@H]2[C@H](NC(=O)Cc3ccccc3)C(=O)N2[C@H]1C(=O)O; assay: as §1
How it was run: as §2

[12] = substrate: O=C(Cc1cccs1)N[C@@H]1C(=O)N2C(C(=O)[O-])=C(C[n+]3ccccc3)CS[C@H]12; assay: (§3) Ratio of Kcat to Km for Klebsiella pneumoniae cephalosporinase CMY-36 by spectrophotometry
How it was run: as §2

[13] = substrate: O=C(Cc1cccs1)N[C@@H]1C(=O)N2C(C(=O)O)=C(/C=C/c3ccc([N+](=O)[O-])cc3[N+](=O)[O-])CS[C@H]12; assay: as §3
How it was run: as §2

[14] = substrate: CC1(C)S[C@@H]2[C@H](NC(=O)Cc3ccccc3)C(=O)N2[C@H]1C(=O)O; assay: as §3
How it was run: as §2

Row | Protein | kcat/Km [1] [M⁻¹ s⁻¹] | kcat/Km [2] [M⁻¹ s⁻¹] | kcat/Km [3] [M⁻¹ s⁻¹] | kcat [4] [s⁻¹] | kcat [5] [s⁻¹] | Km [6] [µM] | kcat [6] [s⁻¹] | Km [7] [µM] | kcat [7] [s⁻¹] | Km [8] [µM] | kcat [8] [s⁻¹] | kcat [9] [s⁻¹] | Km [10] [µM] | kcat [10] [s⁻¹] | Km [11] [µM] | kcat [11] [s⁻¹] | kcat/Km [12] [M⁻¹ s⁻¹] | kcat/Km [13] [M⁻¹ s⁻¹] | kcat/Km [14] [M⁻¹ s⁻¹]
1 | B1 | 2.1e+06 | 9.6e+07 | 2.57e+07 | 310 | < 0.01 | 10 | 960 | 0.3 | 7.7 |  |  |  |  |  |  |  |  |  | 
2 | B2 |  |  |  |  |  |  |  |  |  | 150 | 360 | < 0.01 | 7.3 | 910 | 0.3 | 9.1 | 2.4e+06 | 1.25e+08 | 3.03e+07
